Values after ≈ are worked out from the molar mass of the structure shown.

The values below come from ChEMBL document CHEMBL2321751, “Optimization of chloronitrobenzamides (CNBs) as therapeutic leads for human African trypanosomiasis (HAT)” (J Med Chem, 2013).

Data set [1] deals with Trypanosoma brucei gambiense. In words: Antitrypanosomal activity against Trypanosoma brucei gambiense DAL 898R after 70 hrs by Alamar Blue assay. It is filed as functional, organism-based. In a few lines: (§1)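 T. b. gambiense strains were grown in HMI-9 with 15% heat-inactivated FBS and 5% human serum. 10000 trypanosomes per well were seeded into serial drug dilutions and held 70 h at 37 °C in humidified 5% CO2. Resazurin was then added for a further 4–6 h, and fluorescence was read (ex 536/em 588 nm). IC50 was taken by linear regression from sigmoidal dose-inhibition curves.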

A short description of data set [2]: Permeability of the compound at pH 7.4 by PAMPA. It counts as ADME. The following applies: PAMPA, read-out: permeability. The essentials:
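Compound (10 mM DMSO stock) was diluted in system solution buffer pH 7.4 and placed in the donor chamber of a PAMPA sandwich whose membrane was coated with GIT lipid. Acceptor buffer filled the acceptor chamber, and the assembly was stirred for 30 min. Donor and acceptor UV spectra (250–500 nm) were compared with a reference to give the permeability coefficient. Run in triplicate.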

The test system of data set [3] is Trypanosoma brucei brucei. In words: Antitrypanosomal activity against Trypanosoma brucei brucei 221 after 48 hrs by Cell Titre Glo assay. The following applies: Trypanosoma brucei, 221, 48 h. It is filed as functional, organism-based. In a few lines:
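Bloodstream-form parasites grown in HMI-9 with 10% heat-inactivated FBS, 10% Serum Plus and penicillin/streptomycin at 37 °C, 5% CO₂, to 1 × 10⁶ cells/mL. Diluted to 1 × 10⁴ cells/mL, then dosed with a DMSO dilution series by pin transfer. Incubated 48 h at 37 °C, 5% CO₂. Viability read by CellTiter-Glo luminescence. EC₅₀ from a variable-slope sigmoidal fit. Mean of six replicates, errors as 95% CI.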

Data set [4] relates to Trypanosoma brucei gambiense. In words: Antitrypanosomal activity against Trypanosoma brucei gambiense STIB930 after 70 hrs by Alamar Blue assay. It counts as functional, organism-based. The following applies: STIB930, 70 h. The essentials: as §1
Data set [5] in a line: Permeability of the compound at pH 3.0 by PAMPA. It is filed as ADME. The following applies: read-out: permeability.
A short description of data set [6]: Kinetic solubility of the compound in PBS buffer at pH 7.4 after 18 hrs by UV spectrophotometric analysis. It counts as physicochemical. The following applies: for solubility kinetic at 18 h: PBS buffer, pH 7.4, read-out: Kinetic_solubility. In a few lines: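 Compound from a 10 mM stock was added to PBS pH 7.4 and left 18 h at room temperature. The suspension was filtered, and the filtrate was mixed 1:1 with 1-propanol. Solubility was derived from UV spectrum AUC (250–500 nm) relative to a 1-propanol/PBS reference. Run in triplicate.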

Data set [7] is described as follows: Half life in human liver microsomes. It counts as ADME, Microsome. In a few lines:
(§2)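 Liver microsomes (human: pooled from 200 mixed-gender donors; mouse: female […]) were diluted in 0.1 M potassium phosphate, pH 7.4, with EDTA, then spiked from a 2 mM DMSO/acetonitrile compound stock. Reactions were started with cofactor solutions A+B and kept at 37 °C with shaking. Samples at 0, 0.5, 1, 2 and 4 h were quenched with cold methanol containing 10 μM warfarin and analysed by UPLC-MS (SIR). k = −2.303 × slope of log peak-area ratio versus time; t1/2 = 0.693/k.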

Data set [8] relates to Trypanosoma brucei rhodesiense. In words: Antitrypanosomal activity against bloodstream forms of wild type Trypanosoma brucei rhodesiense STIB900 after 70 hrs by Alamar Blue assay. The following applies: STIB900, 70 h. It is filed as functional, organism-based. In a few lines: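 T. b. rhodesiense STIB 900 was cultured in MEM with Earle's salts and Baltz supplements (0.2 mM 2-mercaptoethanol, 1 mM Na-pyruvate, 0.5 mM hypoxanthine, 15% heat-inactivated horse serum). 2000 bloodstream forms per well were exposed to serial drug dilutions for 70 h at 37 °C in humidified 5% CO2. Resazurin followed for 2–4 h, read by fluorescence (ex 536/em 588 nm). IC50 came from sigmoidal curves by linear regression.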

For a further data set, the system named is Raji. In words: Cytotoxicity against human Raji cells after 72 hrs by Cell Titre Glo assay. It is filed as cell-based. In a few lines: (§3)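 Human cells grown to 80% confluence were plated in 384-well format and received compound dilutions by pin tool. After 72 h at 37 °C in 5% CO2, viability was measured by CellTiter-Glo luminescence.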
Another data set has as its system HepG2. The data set can be described thus: Cytotoxicity against human HepG2 cells after 72 hrs by Cell Titre Glo assay. The following applies: HepG2, 72 h. It is filed as cell-based. The essentials: as §3
The test system of the next data set is BJ. The data set can be described thus: Cytotoxicity against human BJ cells after 72 hrs by Cell Titre Glo assay. It is filed as cell-based. The essentials:
as §3

A further data set relates to HEK293. The data set can be described thus: Cytotoxicity against HEK293 cells after 72 hrs by Cell Titre Glo assay. It is filed as cell-based. The following applies: Homo sapiens, HEK293, 72 h. In a few lines: as §3
Data set [9] in a line: Kinetic solubility of the compound in PBS buffer at pH 3.0 after 18 hrs by UV spectrophotometric analysis. It is filed as physicochemical. The following applies: read-out: Kinetic_solubility.
The nature of data set [10]: Half life in mouse liver microsomes. It counts as ADME, Microsome. The essentials:
as §2

For data set [11], the system named is Trypanosoma brucei gambiense. In words: Antitrypanosomal activity against Trypanosoma brucei gambiense KO48 after 70 hrs by Alamar Blue assay. It counts as functional, organism-based. The following applies: KO48, 70 h. In a few lines: as §1

Turning to `O=C(Nc1cccc(-c2nc3ccccc3s2)c1)c1cc([N+](=O)[O-])ccc1Cl`, the EC50 in data set [1] was 200 nM; in data set [3] it was 190 nM; in data set [4], 110 nM; in data set [8], 160 nM; in the data set with Raji, above 27000 nM; in the data set on HepG2 it was above 25000 nM. Besides, the EC50 in the data set on BJ was above 27000 nM; in the data set with HEK293 it was above 27000 nM; in data set [11] it was 170 nM. In addition, the Papp is 12 ×10⁻⁶ cm/s in data set [2] and 51 ×10⁻⁶ cm/s in [5]. In addition, the solubility kinetic at 18 h was found to be 0.58 µM (≈ 0.238 µg/mL) in [6] and 0.51 µM (≈ 0.209 µg/mL) in [9]. For the same compound, the half-life in data set [7] is 1 h; in data set [10], 0.18 h.

`Cc1ccc(-c2nc3ccccc3s2)cc1NC(=O)c1cc([N+](=O)[O-])c(N2CCNCC2)cc1Cl`: the figures for the Papp in [2] and in data set [5] were 4 ×10⁻⁶ cm/s and 0.6 ×10⁻⁶ cm/s, respectively. The EC50 in data set [4] was 2 nM; in [8], 7 nM; with Raji, above 25000 nM; in the data set on HepG2 it was above 25000 nM; in the data set with BJ it was 14500 nM; in the data set on HEK293, above 25000 nM. Further, the solubility kinetic at 18 h in data set [6] is 0.08 µM (≈ 0.0406 µg/mL); in data set [9] it was 1.15 µM (≈ 0.584 µg/mL). Also, the half-life in [7] and in data set [10] was above 4 h each time.

For the compound `O=C(Nc1cccc(-c2nc3ccccc3s2)c1)c1cc([N+](=O)[O-])c(N2CCNCC2)cc1Cl`, the results for the Papp in data set [2] and in [5] were 276 ×10⁻⁶ cm/s and below 1 ×10⁻⁶ cm/s, respectively. In addition, the EC50 was 190 nM in data set [3]; above 25000 nM with Raji; 5300 nM with HepG2; above 25000 nM with BJ; 12700 nM with HEK293. For the same compound, the solubility kinetic at 18 h in data set [6] was found to be 0.72 µM (≈ 0.356 µg/mL); in data set [9] it was 0.98 µM (≈ 0.484 µg/mL).

Turning to `Cc1ccc(-c2nc3ccccc3s2)cc1NC(=O)c1cc([N+](=O)[O-])c(N2CCN(C)CC2)cc1Cl`, the values for the Papp in [2] and in data set [5] were 74 ×10⁻⁶ cm/s and 60 ×10⁻⁶ cm/s, respectively. Also, the EC50 in data set [3] was 41 nM; in [4] it was 1 nM; in [8], 11 nM; with Raji it was above 25000 nM; in the data set with HepG2 it was above 25000 nM; in the data set with BJ it was above 25000 nM. Moreover, the EC50 in the data set on HEK293 is above 25000 nM. For the same compound, the results for the solubility kinetic at 18 h in data set [6] and in data set [9] were 0.7 µM (≈ 0.365 µg/mL) and 0.56 µM (≈ 0.292 µg/mL), respectively. In addition, the half-life in data set [7] was 1.6 h; in data set [10], 1.3 h.

Consider `CN1CCN(c2cc(Cl)c(C(=O)Nc3cccc(-c4nc5ccccc5s4)c3)cc2[N+](=O)[O-])CC1`, for which the Papp in data set [2] was 366 ×10⁻⁶ cm/s; in [5], 108 ×10⁻⁶ cm/s. Moreover, the EC50 in data set [3] is 110 nM; in data set [4] it was 160 nM; in data set [8], 210 nM; with Raji, 14500 nM; in the data set on HepG2, 8600 nM; in the data set with BJ, above 25000 nM. It took 14200 nM to reach a half-maximal effect in the data set with HEK293 (EC50). Also, the Kinetic_solubility entry in [6] (buffer, pH 7.4, 18 h, BLD = below limit of detection) is on record as “BLD”. Besides, the half-life is 3.3 h in data set [7] and 0.81 h in [10]. The solubility kinetic at 18 h in [9] stood at 46 µM (≈ 23.4 µg/mL).
